By IC50 is commonly meant the concentration needed to halve the response being measured. One may read the IC90 as the concentration at which the effect reaches the 90% level. By Cmax is commonly meant the peak of the concentration-time curve. Usually inhibition stands for the drop in the measured response relative to a control, in per cent.

This note sets out measurements from ChEMBL document CHEMBL4049456, “Identification of 4-(Aminomethyl)-6-(trifluoromethyl)-2-(phenoxy)pyridine Derivatives as Potent, Selective, and Orally Efficacious Inhibitors of the Copper-Dependent Amine Oxidase, Lysyl Oxidase-Like 2 (LOXL2)” (J Med Chem, 2017).

The target in one data set is T1, Lysyl oxidase homolog 2 (Homo sapiens, UniProt Q9Y4K0).
T1 sequence (Q9Y4K0 whole entry): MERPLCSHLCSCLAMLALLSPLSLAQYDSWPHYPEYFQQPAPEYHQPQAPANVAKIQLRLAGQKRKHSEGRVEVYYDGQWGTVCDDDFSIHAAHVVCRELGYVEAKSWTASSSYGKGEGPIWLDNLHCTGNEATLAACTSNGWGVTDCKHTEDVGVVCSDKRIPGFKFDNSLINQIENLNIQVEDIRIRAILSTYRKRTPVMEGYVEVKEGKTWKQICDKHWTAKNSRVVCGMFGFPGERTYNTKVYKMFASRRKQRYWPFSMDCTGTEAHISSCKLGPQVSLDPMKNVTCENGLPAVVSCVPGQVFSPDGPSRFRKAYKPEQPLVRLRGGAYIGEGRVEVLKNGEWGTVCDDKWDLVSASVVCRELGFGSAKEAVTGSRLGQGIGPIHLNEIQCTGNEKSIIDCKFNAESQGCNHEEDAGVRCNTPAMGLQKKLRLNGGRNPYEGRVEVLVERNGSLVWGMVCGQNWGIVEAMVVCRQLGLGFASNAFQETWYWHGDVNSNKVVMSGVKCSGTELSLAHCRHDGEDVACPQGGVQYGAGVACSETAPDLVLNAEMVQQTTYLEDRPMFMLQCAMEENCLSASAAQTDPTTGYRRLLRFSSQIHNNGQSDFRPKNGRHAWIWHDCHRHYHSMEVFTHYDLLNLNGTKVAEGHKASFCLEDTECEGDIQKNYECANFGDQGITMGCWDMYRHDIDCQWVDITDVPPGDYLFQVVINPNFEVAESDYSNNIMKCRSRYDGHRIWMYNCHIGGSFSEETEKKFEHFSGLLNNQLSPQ
Description: (§1) Inhibition of recombinant human LOXL2 expressed in human whole blood assessed as reduction of H2O2 production from oxidative deamination of DAP preincubated for 2 hrs followed by substrate addition measured every 2 mins for 1 hr by amplex red reagent-based fluorescence assay.

The target of data set [1] is T2, Lysyl oxidase homolog 2 (Homo sapiens) (UniProt Q9Y4K0).
T2 sequence (whole entry): T1 sequence (Q9Y4K0 whole entry)
Described as §1.

The nature of data set [2]: Cmax in C57BL/6 mouse plasma at 30 mg/kg, po by LC-MS/MS analysis. The class given is ADME, organism-based. Details: dose 30 mg/kg, route oral. A digest of the protocol: (§2)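 Normal C57BL/6 mice, n = 3 per time point, received a single oral 30 mg/kg dose formulated in 0.5% methylcellulose.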
In data set [3] the test system is Mus musculus. Description: Antifibrotic activity in C57BL/6 mouse assessed as reduction of lung fibrosis administered as po qd for 15 days starting 1 day prior to bleomycin instillation measured on day 14 post bleomycin instillation by Masson's trichrome staining-based assay. In kind it is functional. A digest of the protocol:
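Lung fibrosis induced in male C57BL/6 mice aged 6 to 7 weeks by a single oropharyngeal dose of bleomycin (1.5 U/kg). Compound given orally once daily at 3, 10, 30 or 60 mg/kg for 15 days, starting 1 day before bleomycin. Lungs taken at day 14 post-bleomycin, stained with H&E and Masson's trichrome, and an Ashcroft score assigned.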

In the next data set the target is T3, MAO-A (Homo sapiens, UniProt P21397).
T3 sequence (P21397 whole entry): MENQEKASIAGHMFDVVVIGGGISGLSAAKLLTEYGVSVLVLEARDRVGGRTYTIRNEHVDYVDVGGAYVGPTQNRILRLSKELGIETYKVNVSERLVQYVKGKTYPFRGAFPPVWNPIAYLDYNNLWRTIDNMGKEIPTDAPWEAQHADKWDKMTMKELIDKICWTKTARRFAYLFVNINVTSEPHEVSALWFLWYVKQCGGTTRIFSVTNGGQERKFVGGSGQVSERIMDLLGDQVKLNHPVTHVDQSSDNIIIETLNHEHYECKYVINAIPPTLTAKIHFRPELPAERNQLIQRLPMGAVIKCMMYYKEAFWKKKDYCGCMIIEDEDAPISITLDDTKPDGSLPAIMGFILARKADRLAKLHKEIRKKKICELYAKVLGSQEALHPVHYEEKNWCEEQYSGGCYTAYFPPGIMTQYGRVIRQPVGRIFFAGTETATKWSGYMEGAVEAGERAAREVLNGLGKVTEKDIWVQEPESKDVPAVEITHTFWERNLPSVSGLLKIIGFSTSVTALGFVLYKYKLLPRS
Put plainly: Inhibition of recombinant human MAO-A assessed as reduction of H2O2 production from oxidative deamination of tyramine at 10 uM preincubated for 2 hrs followed by substrate addition. The conditions noted are these: probe tyramine. The method in brief:
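Purified recombinant human MAO-A (tyramine substrate) or MAO-B (benzylamine substrate) was preincubated with compound for 2 h. Percent inhibition was calculated against vehicle and enzyme-free controls.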

Data set [4] in a line: Cmax in C57BL/6 mouse lung at 30 mg/kg, po by LC-MS/MS analysis. In kind it is ADME, organism-based. Details: dose 30 mg/kg, route oral. The method in brief: as §2
The next data set concerns the target T4, Protein-lysine 6-oxidase (Homo sapiens, UniProt P28300).
T4 sequence (P28300 whole entry): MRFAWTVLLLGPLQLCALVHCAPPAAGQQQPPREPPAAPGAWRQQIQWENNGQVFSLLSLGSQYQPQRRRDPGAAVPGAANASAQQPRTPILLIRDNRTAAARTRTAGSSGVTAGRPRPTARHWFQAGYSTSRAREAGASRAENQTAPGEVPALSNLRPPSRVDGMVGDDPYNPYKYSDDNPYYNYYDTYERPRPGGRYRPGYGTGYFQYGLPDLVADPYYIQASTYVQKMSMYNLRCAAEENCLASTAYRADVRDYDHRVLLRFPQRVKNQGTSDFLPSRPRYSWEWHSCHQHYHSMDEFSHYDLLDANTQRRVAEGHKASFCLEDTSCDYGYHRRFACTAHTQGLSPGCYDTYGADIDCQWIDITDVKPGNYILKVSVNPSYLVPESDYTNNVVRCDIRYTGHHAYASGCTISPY
Put plainly: Inhibition of human LOX expressed in HEK cells assessed as reduction of H2O2 production from oxidative deamination of DAP preincubated for 2 hrs followed by substrate addition in presence of 0.1% BSA measured every 2 mins for 1 hr by amplex red reagent-based fluorescence assay. The class given is cell-based.

Data set [5] deals with Mus musculus. Put plainly: Toxicity in C57BL/6 mouse assessed as mortality at 3 to 60 mg/kg, po qd administered 15 days starting 1 day prior to bleomycin instillation. The conditions noted are these: in vivo. In kind it is organism-based. A digest of the protocol:
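Male C57BL/6 mice, 6 to 7 weeks old. Lung fibrosis induced by a single oropharyngeal bleomycin dose (1.5 U/kg). Compound given orally once daily at 3, 10, 30 or 60 mg/kg for 15 days, starting 1 day before bleomycin. Mortality and body weight loss monitored; lungs taken at day 14 post-bleomycin.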

Molecules are shown by their SMILES.

As for `Cl.NCc1cc(Oc2cccc(C(=O)N3C[C@@H](O)[C@H](F)C3)c2)nc(C(F)(F)F)c1` (racemic), the IC50 is 0.87 µM on Lysyl oxidase homolog 2 and 35 µM at Protein-lysine 6-oxidase. Further, the IC90 in data set [1] was 5.4 µM. In addition, the Cmax came out at 3.09 µM in data set [2] and 21 µM in data set [4]. Also, the Activity entry with Mus musculus [3] is “Dose-dependent effect”; with Mus musculus [5], “Non-Toxic”. For the same compound, the minimal effective dose with Mus musculus [3] (C57BL/6, po, read-out: MED) was found to be 30 mg/kg. Further, at MAO-A, the inhibition at 2 h, 10 µM was below 10%.
